pKd: −log10 of the molar value. Values after ≈ are worked out from the molar mass of the structure shown.
Tests used:
Albumin [1] = molecular target: T1, Albumin (Homo sapiens, UniProt P02768); test: Binding affinity to human serum albumin assessed as fraction of binding sites occupied by compound at 180 ug/ml by SPR; format: ADME; settings: isolated protein
Summary of the method: (§1)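 HSA amine-coupled on CM5 chip at 25°C, with a reference flow cell lacking protein. Compound in PBS with 5% DMSO, injected at 400 to 0.1 µM in twofold dilutions, 50 µl/min, 30 s association and 30 s dissociation. Reference-subtracted responses read 10 s into injection and DMSO-corrected. Fraction of sites occupied plotted against drug concentration from dose-response curves.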

Staphylococcus aureus [2] = test: Antimicrobial activity against Staphylococcus aureus CIP 76.25 by microdilution method in presence of 50% human serum; format: functional
Summary of the method: (§2)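 Broth microdilution MICs against S. aureus CIP 76.25 by CLSI (formerly NCCLS) standard methods, run in duplicate. Each test medium was supplemented with one serum component: 50% human serum, 4% HSA, 0.1% AGP or 1.6% human gamma globulins. These levels were chosen to match normal physiological concentrations. MIC was read as in standard testing.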

Albumin [3] = molecular target: T1, Albumin; test: Binding affinity to first site on human serum albumin by SPR; format: ADME
Summary of the method: (§3)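 SPR on a BIACORE 3000 at 25°C. HSA was amine-coupled to a CM5 chip at 40 µg/ml in 10 mM acetate, pH 5.2. Drug was injected from 400 µM to 0.1 µM in twofold dilutions in PBS with 5% DMSO at 50 µl/min, with 30 s association and 30 s dissociation. Responses were reference-subtracted, read 10 s into the injection and DMSO-corrected. Dose-response curves gave KD or fraction of sites occupied.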

Albumin [4] = molecular target: T1, Albumin; test: Binding affinity to human serum albumin assessed as fraction of binding sites occupied by compound at 22 to 44 ug/ml by SPR; format: ADME; settings: isolated protein; summary of the method: as §1
Staphylococcus aureus [5] = test: Antimicrobial activity against Staphylococcus aureus CIP 76.25 by microdilution method in presence of 4% human serum albumin; format: functional; summary of the method: as §2
Staphylococcus aureus [6] = test: Antimicrobial activity against Staphylococcus aureus CIP 76.25 by microdilution method in presence of 0.1% alpha-1-acid glycoprotein; format: functional; summary of the method: as §2
[7] = Binding affinity to human alpha-1-acid glycoprotein assessed as compound binding sites level by SPR; format: ADME
Summary of the method: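 Ranking by SPR at 25°C. AGP was PDEA-modified and thiol-coupled to a CM5 chip; a reference surface carried no protein. Drugs at 250 µM in PBS with 5% DMSO were injected in randomized duplicates for 30 s at 50 µl/min. Responses were DMSO-calibration-corrected and normalized to a 10,000-RU immobilization level. Experiments were run in triplicate, mean ± SE.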

Staphylococcus aureus [8] = test: Antimicrobial activity against Staphylococcus aureus CIP 76.25 by microdilution method in presence of 1.6% gamma globulin; format: functional; summary of the method: as §2
Staphylococcus aureus [9] = test: Antimicrobial activity against Staphylococcus aureus CIP 76.25 by microdilution method; format: functional
Summary of the method: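 S. aureus CIP 76.25 MICs determined in duplicate by CLSI standard broth microdilution.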

[10] = Protein binding in serum; format: ADME, cell-free; settings: read-out: PB (converted)
Albumin [11] = molecular target: T1, Albumin; test: Binding affinity to human serum albumin assessed as fraction of binding sites occupied by compound at 146 to 220 ug/ml by SPR; format: ADME; settings: isolated protein; summary of the method: as §3
Albumin [12] = molecular target: T1, Albumin; test: Binding affinity to human serum albumin assessed as fraction of binding sites occupied by compound at 160 ug/ml by SPR; format: ADME; settings: isolated protein; summary of the method: as §1
Albumin [13] = molecular target: T1, Albumin; test: Binding affinity to human serum albumin assessed as fraction of binding sites occupied by compound at 215 to 430 ug/ml by SPR; format: ADME; settings: isolated protein; summary of the method: as §1
Albumin [14] = molecular target: T1, Albumin; test: Binding affinity to human serum albumin assessed as fraction of binding sites occupied by compound at 20 ug/ml by SPR; format: ADME; settings: isolated protein; summary of the method: as §1
Albumin [15] = molecular target: T1, Albumin; test: Binding affinity to human serum albumin assessed as fraction of binding sites occupied by compound at 130 to 180 ug/ml by SPR; format: ADME; settings: isolated protein; summary of the method: as §3
Albumin [16] = molecular target: T1, Albumin; test: Binding affinity to human serum albumin assessed as fraction of binding sites occupied by compound at 7 to 15 ug/ml by SPR; format: ADME; settings: isolated protein; summary of the method: as §3
Albumin [17] = molecular target: T1, Albumin; test: Binding affinity to human serum albumin assessed as fraction of binding sites occupied by compound at 60 ug/ml by SPR; format: ADME; settings: isolated protein; summary of the method: as §3
Albumin [18] = molecular target: T1, Albumin; test: Binding affinity to human serum albumin assessed as fraction of binding sites occupied by compound at 120 ug/ml by SPR; format: ADME; settings: isolated protein; summary of the method: as §3
Albumin [19] = molecular target: T1, Albumin; test: Binding affinity to human serum albumin assessed as fraction of binding sites occupied by compound at 80 to 120 ug/ml by SPR; format: ADME; settings: isolated protein; summary of the method: as §3
Albumin [20] = molecular target: T1, Albumin; test: Binding affinity to human serum albumin assessed as fraction of binding sites occupied by compound at >325 ug/ml by SPR; format: ADME; settings: isolated protein; summary of the method: as §3
Albumin [21] = molecular target: T1, Albumin; test: Binding affinity to human serum albumin assessed as fraction of binding sites occupied by compound at 245 ug/ml by SPR; format: ADME; settings: isolated protein; summary of the method: as §3

T1 sequence (P02768 whole entry): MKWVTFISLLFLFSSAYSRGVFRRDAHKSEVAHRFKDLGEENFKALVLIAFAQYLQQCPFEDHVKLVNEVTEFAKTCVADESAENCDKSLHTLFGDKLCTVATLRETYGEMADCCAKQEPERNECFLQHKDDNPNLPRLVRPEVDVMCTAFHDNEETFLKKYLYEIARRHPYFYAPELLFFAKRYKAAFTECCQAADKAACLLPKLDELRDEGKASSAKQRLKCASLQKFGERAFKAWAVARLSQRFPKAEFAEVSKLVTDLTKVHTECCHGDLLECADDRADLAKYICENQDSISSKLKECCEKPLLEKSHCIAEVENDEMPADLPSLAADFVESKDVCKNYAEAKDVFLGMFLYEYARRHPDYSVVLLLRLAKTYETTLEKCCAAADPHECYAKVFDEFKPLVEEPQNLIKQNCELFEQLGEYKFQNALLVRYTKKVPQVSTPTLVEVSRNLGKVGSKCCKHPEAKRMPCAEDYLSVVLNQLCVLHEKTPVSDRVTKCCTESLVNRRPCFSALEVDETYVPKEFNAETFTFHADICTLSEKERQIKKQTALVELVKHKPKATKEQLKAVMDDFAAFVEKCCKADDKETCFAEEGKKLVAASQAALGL

| Structure (SMILES) | MIC (Staphylococcus aureus [2]) [µg/mL] | pKd (Albumin [3]) | MIC (Staphylococcus aureus [5]) [µg/mL] | MIC (Staphylococcus aureus [6]) [µg/mL] | Ratio [7] | MIC (Staphylococcus aureus [8]) [µg/mL] | MIC (Staphylococcus aureus [9]) [µg/mL] | fraction unbound [10] | other results |
| --- | --- | --- | --- | --- | --- | --- | --- | --- | --- |
| CO/N=C(\C(=O)N[C@@H]1C(=O)N2C(C(=O)O)=C(COC(C)=O)CS[C@H]12)c1csc(N)n1 [CEFOTAXIME] | 4 | 4.92 | 1 | 1 | < 1 | 2 | 0.781 (≈ 1.71 µM) | 0.97 | Ratio (Albumin [1]): 1; Ratio (Albumin [4]): 0.5 |
| CC[C@H]1OC(=O)[C@H](C)[C@@H](O[C@H]2C[C@@](C)(OC)[C@@H](O)[C@H](C)O2)[C@H](C)[C@@H](O[C@@H]2O[C@H](C)C[C@H](N(C)C)[C@H]2O)[C@](C)(O)C[C@@H](C)C(=O)[C@H](C)[C@@H](O)[C@]1(C)O [ERYTHROMYCIN] | 2 | 4.92 | 2 | 2 | < 1 | 2 | 0.195 (≈ 0.266 µM) | 0.81 | Ratio (Albumin [11]): 0.5 |
| CC(=O)O[C@H]1C[C@@]2(C)[C@@H](C[C@@H](O)[C@H]3[C@@]4(C)CC[C@@H](O)[C@@H](C)[C@@H]4CC[C@@]32C)/C1=C(\CCC=C(C)C)C(=O)O [FUSIDIC ACID] | 1020 | 4.92 | 256 | 2 | < 1 | 2 | 0.049 (≈ 0.0948 µM) | 0.03 | Ratio (Albumin [12]): 1; Ratio (Albumin [13]): 1.5; Ratio (Albumin [14]): 0.5 |
| CCC[C@@H]1C[C@@H](C(=O)N[C@@H]([C@H]2O[C@H](SC)[C@H](O)[C@@H](O)[C@H]2O)[C@@H](C)O)N(C)C1 [LINCOMYCIN] | 2 | 4.92 | 2 | 2 | < 1 | 1 | 0.391 (≈ 0.962 µM) | 0.25 | Ratio (Albumin [15]): 0.5 |
| CN(C)c1ccc(O)c2c1C[C@H]1C[C@H]3[C@H](N(C)C)C(O)=C(C(N)=O)C(=O)[C@@]3(O)C(O)=C1C2=O [MINOCYCLINE] | 4 | 4.92 | 4 | 1 | < 1 | 1 | 0.195 (≈ 0.426 µM) | 0.46 |  |
| CO[C@@H]1[C@@H](OC(N)=O)[C@@H](O)[C@H](Oc2ccc3c(O)c(NC(=O)c4ccc(O)c(CC=C(C)C)c4)c(=O)oc3c2C)OC1(C)C [NOVOBIOCIN] | 1020 | 4.92 | 256 | 2 | < 1 | 2 | 0.049 (≈ 0.08 µM) |  | Ratio (Albumin [16]): 0.5; Ratio (Albumin [17]): 1; Ratio (Albumin [18]): 1.5 |
| CC1COc2c(N3CCN(C)CC3)c(F)cc3c(=O)c(C(=O)O)cn1c23 (configuration not stated) [OFLOXACIN] | 2 | 4.92 | 1 | 1 |  | 2 | 0.195 (≈ 0.54 µM) |  |  |
| CO[C@H]1/C=C/O[C@@]2(C)Oc3c(C)c(O)c4c(O)c(c(/C=N/N5CCN(C)CC5)c(O)c4c3C2=O)NC(=O)/C(C)=C\C=C\[C@H](C)[C@H](O)[C@@H](C)[C@@H](O)[C@@H](C)[C@H](OC(C)=O)[C@@H]1C [RIFAMPIN] | 4 | 4.92 | 4 | 1 | < 1 | 2 | 0.049 (≈ 0.0595 µM) | 0.36 | Ratio (Albumin [19]): 1; Ratio (Albumin [20]): 1.5; Ratio (Albumin [21]): 0.5 |
| CN[C@H](CC(C)C)C(=O)N[C@H]1C(=O)N[C@@H](CC(N)=O)C(=O)N[C@H]2C(=O)N[C@H]3C(=O)N[C@H](C(=O)N[C@H](C(=O)O)c4cc(O)cc(O)c4-c4cc3ccc4O)[C@H](O)c3ccc(c(Cl)c3)Oc3cc2cc(c3O[C@@H]2O[C@H](CO)[C@@H](O)[C@H](O)[C@H]2O[C@H]2C[C@](C)(N)[C@H](O)[C@H](C)O2)Oc2ccc(cc2Cl)[C@H]1O [VANCOMYCIN] |  | 4.92 |  |  |  |  | 0.781 (≈ 0.539 µM) | 0.9 |  |

— ChEMBL document CHEMBL1649135, “Use of a surface plasmon resonance method to investigate antibiotic and plasma protein interactions” (Antimicrob Agents Chemother, 2009)
